{
  "source": "ChEMBL document CHEMBL1157620",
  "about": "“1-(Aryl)-6-[alkoxyalkyl]-3-azabicyclo[3.1.0]hexanes and 6-(aryl)-6-[alkoxyalkyl]-3-azabicyclo[3.1.0]hexanes: a new series of potent and selective triple reuptake inhibitors” (J Med Chem, 2010)",
  "key": {"Cytochrome P450 2C9": {"molecular_target": "Cytochrome P450 2C9 (Homo sapiens, UniProt P11712)", "assay": "Inhibition of human CYP2C9 by fluorescence assay", "assay_type": "ADME", "summary_of_the_method": "(§1)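 Recombinant human P450 bactosomes (0.1 mg/mL) in 50 mM phosphate, pH 7.4. Test compound at 0.1-10 μM, preincubated 10 min at 37 °C with fluorogenic substrate: ethoxyresorufin 0.5 μM (1A2), FCA 50 μM (2C9), BMC 10 μM (2C19), MMC 10 μM (2D6).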"}, "Cytochrome P450 2C19": {"molecular_target": "Cytochrome P450 2C19 (Homo sapiens, UniProt P33261)", "assay": "Inhibition of human CYP2C19 by fluorescence assay", "assay_type": "ADME", "summary_of_the_method": "as §1"}, "[1]": {"molecular_target": "Sodium-dependent dopamine transporter (Rattus norvegicus, UniProt P23977)", "assay": "Displacement of [N-methyl-3H]WIN-35428 from rat striatum DAT by filtration binding assay", "summary_of_the_method": "(§2)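 Native brain tissue filtration binding, run as for the recombinant transporters. SERT on rat or mouse cortex (20 and 7 μg protein/well respectively). NET on rat hippocampus (40 μg/well). DAT on rat striatum (20 μg/well).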"}, "[2]": {"molecular_target": "T1, Sodium-dependent noradrenaline transporter (Homo sapiens, UniProt P23975)", "T1 sequence (P23975 whole entry)": "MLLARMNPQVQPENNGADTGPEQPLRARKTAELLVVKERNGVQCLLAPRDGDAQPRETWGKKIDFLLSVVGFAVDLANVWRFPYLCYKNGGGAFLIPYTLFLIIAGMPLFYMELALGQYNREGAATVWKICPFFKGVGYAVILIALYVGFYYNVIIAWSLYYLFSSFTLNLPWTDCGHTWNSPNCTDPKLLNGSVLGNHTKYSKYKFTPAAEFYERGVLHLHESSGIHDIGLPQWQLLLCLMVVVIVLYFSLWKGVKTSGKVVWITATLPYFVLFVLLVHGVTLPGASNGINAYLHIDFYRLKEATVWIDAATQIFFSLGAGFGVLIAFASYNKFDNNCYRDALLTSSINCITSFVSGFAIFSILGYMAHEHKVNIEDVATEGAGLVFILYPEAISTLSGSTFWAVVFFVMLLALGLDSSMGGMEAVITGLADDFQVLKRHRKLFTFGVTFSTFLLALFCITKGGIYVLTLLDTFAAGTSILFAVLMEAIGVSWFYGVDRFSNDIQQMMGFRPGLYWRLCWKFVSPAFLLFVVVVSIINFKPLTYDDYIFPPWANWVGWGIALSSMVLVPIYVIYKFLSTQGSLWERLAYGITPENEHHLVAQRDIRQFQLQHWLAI", "assay": "Displacement of [3H]nisoxetine from human recombinant NET expressed in BacMam virus-transduced cells by scintillation proximity assay", "assay_type": "cell-based", "summary_of_the_method": "(§3)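 BacMam-transduced membranes in SPA format. SERT: 1 mg/mL beads, 6 μg/mL membranes, 3 nM [3H]citalopram. NET: 2 mg/mL beads, 40 μg/mL membranes, 10 nM [3H]nisoxetine. Incubated overnight at room temperature; pKi from pIC50 by Cheng-Prusoff.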"}, "[3]": {"assay": "Blood clearance in rat", "assay_type": "ADME, organism-based"}, "[4]": {"assay": "Fraction unbound in rat brain", "assay_type": "ADME, tissue-based", "settings": "brain"}, "[5]": {"assay": "Half life in rat", "assay_type": "ADME, organism-based", "settings": "in vivo"}, "Cytochrome P450 3A4": {"molecular_target": "Cytochrome P450 3A4 (Homo sapiens, UniProt P08684)", "assay": "Inhibition of human CYP3A4 by fluorescence assay"}, "Cytochrome P450 1A2": {"molecular_target": "T2, Cytochrome P450 1A2 (Homo sapiens, UniProt P05177)", "T2 sequence (P05177 whole entry)": "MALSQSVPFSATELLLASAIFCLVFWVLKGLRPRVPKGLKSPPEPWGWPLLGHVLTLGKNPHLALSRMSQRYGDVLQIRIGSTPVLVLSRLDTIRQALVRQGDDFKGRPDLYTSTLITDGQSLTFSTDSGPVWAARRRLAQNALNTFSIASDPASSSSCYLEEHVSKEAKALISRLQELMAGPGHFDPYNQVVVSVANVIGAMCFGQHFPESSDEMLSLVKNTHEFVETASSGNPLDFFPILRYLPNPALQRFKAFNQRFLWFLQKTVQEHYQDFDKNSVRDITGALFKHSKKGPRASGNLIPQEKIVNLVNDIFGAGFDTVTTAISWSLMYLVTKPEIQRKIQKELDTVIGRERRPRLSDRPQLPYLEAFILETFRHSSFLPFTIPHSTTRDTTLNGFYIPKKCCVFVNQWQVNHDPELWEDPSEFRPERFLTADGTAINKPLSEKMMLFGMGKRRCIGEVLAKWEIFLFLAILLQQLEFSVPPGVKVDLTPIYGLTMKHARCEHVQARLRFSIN", "assay": "Inhibition of human CYP1A2 by fluorescence assay", "assay_type": "ADME", "summary_of_the_method": "as §1"}, "Histamine H1 receptor": {"molecular_target": "Histamine H1 receptor (Homo sapiens, UniProt P35367)", "assay": "Inhibition of histamine H1 receptor"}, "[6]": {"assay": "Ratio of drug level in brain to blood in rat", "assay_type": "ADME, tissue-based", "settings": "read-out: BBR"}, "[7]": {"molecular_target": "T3, Sodium-dependent serotonin transporter (Homo sapiens, UniProt P31645)", "T3 sequence (P31645 whole entry)": "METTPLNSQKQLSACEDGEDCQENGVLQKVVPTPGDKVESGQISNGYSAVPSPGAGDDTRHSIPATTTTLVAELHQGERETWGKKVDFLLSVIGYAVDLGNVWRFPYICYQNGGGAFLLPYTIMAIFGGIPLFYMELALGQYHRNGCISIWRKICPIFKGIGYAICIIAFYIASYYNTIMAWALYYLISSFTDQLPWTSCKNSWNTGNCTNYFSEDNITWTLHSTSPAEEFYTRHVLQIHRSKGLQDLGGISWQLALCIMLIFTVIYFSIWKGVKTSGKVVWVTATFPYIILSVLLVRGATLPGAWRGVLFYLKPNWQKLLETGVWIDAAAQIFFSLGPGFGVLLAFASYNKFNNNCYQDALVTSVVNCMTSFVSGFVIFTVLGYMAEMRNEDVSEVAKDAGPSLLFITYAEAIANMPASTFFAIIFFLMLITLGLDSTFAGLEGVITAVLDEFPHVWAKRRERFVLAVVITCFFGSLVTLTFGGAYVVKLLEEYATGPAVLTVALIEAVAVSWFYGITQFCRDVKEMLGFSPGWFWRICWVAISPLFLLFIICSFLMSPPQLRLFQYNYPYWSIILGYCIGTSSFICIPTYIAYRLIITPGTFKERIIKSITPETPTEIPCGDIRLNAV", "assay": "Displacement of [3H]citalopram from human recombinant SERT expressed in BacMam virus-transduced cells by scintillation proximity assay", "assay_type": "cell-based", "summary_of_the_method": "as §3"}, "[8]": {"molecular_target": "T4, Voltage-gated inwardly rectifying potassium channel KCNH2 (Homo sapiens, UniProt Q12809)", "T4 sequence (Q12809 whole entry)": "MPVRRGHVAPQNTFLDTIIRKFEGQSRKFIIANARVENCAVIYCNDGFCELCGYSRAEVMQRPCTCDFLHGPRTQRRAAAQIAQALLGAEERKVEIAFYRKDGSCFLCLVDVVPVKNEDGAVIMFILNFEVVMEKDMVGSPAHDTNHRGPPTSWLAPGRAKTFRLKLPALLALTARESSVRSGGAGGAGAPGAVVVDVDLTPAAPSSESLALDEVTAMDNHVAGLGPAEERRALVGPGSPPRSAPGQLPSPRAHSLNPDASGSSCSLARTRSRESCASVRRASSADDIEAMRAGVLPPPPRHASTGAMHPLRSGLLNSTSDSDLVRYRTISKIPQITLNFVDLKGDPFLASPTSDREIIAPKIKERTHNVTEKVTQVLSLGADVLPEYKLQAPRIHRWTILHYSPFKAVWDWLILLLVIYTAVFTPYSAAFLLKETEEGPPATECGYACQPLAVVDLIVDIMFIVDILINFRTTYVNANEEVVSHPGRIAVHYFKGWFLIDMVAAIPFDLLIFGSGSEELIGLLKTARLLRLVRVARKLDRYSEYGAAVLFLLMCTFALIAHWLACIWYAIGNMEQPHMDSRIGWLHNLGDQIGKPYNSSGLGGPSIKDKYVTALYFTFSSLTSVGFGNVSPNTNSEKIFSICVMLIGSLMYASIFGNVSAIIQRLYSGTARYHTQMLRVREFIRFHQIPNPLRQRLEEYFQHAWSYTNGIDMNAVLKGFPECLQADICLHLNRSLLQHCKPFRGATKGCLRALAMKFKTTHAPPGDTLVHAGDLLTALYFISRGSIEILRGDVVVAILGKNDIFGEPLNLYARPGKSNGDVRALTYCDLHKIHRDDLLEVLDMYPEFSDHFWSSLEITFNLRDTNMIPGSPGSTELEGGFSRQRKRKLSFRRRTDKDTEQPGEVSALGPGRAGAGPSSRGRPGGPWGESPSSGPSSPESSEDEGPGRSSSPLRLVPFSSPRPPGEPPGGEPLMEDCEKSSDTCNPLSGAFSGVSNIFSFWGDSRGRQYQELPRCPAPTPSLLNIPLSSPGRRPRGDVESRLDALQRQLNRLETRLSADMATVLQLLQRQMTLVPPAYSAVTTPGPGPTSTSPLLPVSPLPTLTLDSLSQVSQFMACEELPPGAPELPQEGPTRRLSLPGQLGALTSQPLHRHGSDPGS", "assay": "Displacement of [3H][…] from human ERG by scintillation proximity assay", "summary_of_the_method": "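SPA-format [³H]dofetilide binding to hERG, with bound signal read on a plate imager. The value is reported as a binding pKi.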"}, "[9]": {"molecular_target": "T5, Sodium-dependent dopamine transporter (Homo sapiens, UniProt Q01959)", "T5 sequence (Q01959 whole entry)": "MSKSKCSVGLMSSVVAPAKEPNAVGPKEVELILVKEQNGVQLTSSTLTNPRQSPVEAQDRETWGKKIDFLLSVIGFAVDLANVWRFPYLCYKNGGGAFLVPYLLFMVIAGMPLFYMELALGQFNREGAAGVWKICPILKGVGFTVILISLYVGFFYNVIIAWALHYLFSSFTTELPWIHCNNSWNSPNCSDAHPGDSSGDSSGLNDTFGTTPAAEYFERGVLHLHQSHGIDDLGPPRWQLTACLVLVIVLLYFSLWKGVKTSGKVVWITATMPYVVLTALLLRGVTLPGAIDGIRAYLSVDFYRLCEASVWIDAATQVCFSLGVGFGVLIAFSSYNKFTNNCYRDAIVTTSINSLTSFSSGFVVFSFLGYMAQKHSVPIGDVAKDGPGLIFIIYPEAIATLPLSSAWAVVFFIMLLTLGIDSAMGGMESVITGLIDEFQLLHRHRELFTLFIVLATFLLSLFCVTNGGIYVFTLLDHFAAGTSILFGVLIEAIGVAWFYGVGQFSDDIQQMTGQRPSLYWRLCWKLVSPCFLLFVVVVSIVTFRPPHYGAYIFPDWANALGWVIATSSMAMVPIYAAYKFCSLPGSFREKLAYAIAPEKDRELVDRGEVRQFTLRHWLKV", "assay": "Inhibition of [3H]dopamine reuptake at human DAT expressed in LLCPK cells by scintillation proximity assay", "assay_type": "cell-based", "summary_of_the_method": "(§4)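 Uptake-SPA on stably transfected LLCPK cells in HEPES buffer, pH 7.4. SERT: 25000 cells/well, 1.5 mg/mL beads, 35 nM [3H]serotonin. NET: 50000 cells/well, 1.5 mg/mL beads, 45 nM [3H]noradrenalin. DAT: 75000 cells/well, 2 mg/mL beads, 75 nM [3H]dopamine. Concentrations are those of the substrate addition. 1 h at room temperature; 4-parameter fit.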"}, "[10]": {"molecular_target": "Muscarinic acetylcholine receptor M5 (Homo sapiens, UniProt P08912)", "sequence (P08912 whole entry)": "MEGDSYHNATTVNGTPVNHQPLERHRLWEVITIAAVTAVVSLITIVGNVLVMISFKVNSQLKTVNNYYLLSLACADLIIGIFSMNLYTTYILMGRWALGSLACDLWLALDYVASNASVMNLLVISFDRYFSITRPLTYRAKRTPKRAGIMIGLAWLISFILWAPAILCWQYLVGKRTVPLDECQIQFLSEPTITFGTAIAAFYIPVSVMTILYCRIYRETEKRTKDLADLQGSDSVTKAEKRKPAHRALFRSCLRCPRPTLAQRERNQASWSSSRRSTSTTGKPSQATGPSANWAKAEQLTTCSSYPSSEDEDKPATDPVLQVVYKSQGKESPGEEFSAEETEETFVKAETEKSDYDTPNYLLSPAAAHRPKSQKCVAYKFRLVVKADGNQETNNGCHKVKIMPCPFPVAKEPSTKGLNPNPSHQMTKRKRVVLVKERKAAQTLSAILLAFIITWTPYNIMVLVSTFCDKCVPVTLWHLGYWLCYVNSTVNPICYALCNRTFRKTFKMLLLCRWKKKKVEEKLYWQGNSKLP", "assay": "Inhibition of muscarinic M5 receptor"}, "[11]": {"assay": "Bioavailability in rat", "assay_type": "ADME, organism-based", "settings": "in vivo"}, "[12]": {"molecular_target": "Sodium-dependent serotonin transporter (Mus musculus, UniProt Q60857)", "sequence (Q60857 whole entry)": "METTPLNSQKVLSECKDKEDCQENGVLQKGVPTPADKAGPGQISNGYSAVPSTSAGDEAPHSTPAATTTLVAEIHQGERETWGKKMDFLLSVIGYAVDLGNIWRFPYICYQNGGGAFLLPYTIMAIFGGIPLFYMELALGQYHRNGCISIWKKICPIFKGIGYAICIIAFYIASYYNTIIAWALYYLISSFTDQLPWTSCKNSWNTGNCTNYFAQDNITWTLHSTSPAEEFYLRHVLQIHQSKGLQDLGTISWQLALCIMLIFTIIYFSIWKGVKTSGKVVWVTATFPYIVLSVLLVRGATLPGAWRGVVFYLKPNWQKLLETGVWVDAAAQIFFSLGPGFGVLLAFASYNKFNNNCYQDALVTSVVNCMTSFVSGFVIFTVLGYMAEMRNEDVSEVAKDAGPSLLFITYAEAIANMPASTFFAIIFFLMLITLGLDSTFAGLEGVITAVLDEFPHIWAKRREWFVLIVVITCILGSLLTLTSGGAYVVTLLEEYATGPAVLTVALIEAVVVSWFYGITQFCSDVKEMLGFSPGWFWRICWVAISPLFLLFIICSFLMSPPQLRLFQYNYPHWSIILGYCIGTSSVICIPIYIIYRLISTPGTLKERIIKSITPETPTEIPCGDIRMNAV", "assay": "Displacement of [3H]citalopram from mouse cortex SERT by filtration binding assay", "summary_of_the_method": "as §2"}, "[13]": {"molecular_target": "Muscarinic acetylcholine receptor M2 (Homo sapiens, UniProt P08172)", "assay": "Inhibition of muscarinic M2 receptor"}, "[14]": {"molecular_target": "T4, Voltage-gated inwardly rectifying potassium channel KCNH2", "assay": "Inhibition of human ERG assessed as blockade of channel current by electrophysiology assay"}, "Liver microsomes [15]": {"tested_on": "Liver microsomes", "assay": "Intrinsic clearance in rat liver microsomes assessed per gram of protein at 0.5 uM after 30 mins by HPLC-MS/MS analysis", "assay_type": "ADME, Microsome", "settings": "microsomes, 0.5 h, 0.5 µM", "summary_of_the_method": "(§5)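 Compound at 0.5 μM with rat or human liver microsomes (0.5 mg protein/mL), 50 mM phosphate, pH 7.4, 37 °C, started with NADPH. Sampled at 0-30 min, acetonitrile quench, HPLC-MS/MS. CLi from first-order elimination constant, scaled assuming 52.5 mg microsomal protein/g.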"}, "[16]": {"assay": "Volume of distribution in rat", "assay_type": "ADME, organism-based", "settings": "in vivo"}, "[17]": {"molecular_target": "T1, Sodium-dependent noradrenaline transporter", "assay": "Inhibition of [3H]noradrenalin reuptake at human NET expressed in LLCPK cells by scintillation proximity assay", "assay_type": "cell-based", "summary_of_the_method": "as §4"}, "Liver microsomes [18]": {"tested_on": "Liver microsomes", "assay": "Intrinsic clearance in human liver microsomes assessed per gram of protein at 0.5 uM after 30 mins by HPLC-MS/MS analysis", "assay_type": "ADME, Microsome", "settings": "microsomes, 0.5 h, 0.5 µM", "summary_of_the_method": "as §5"}, "[19]": {"molecular_target": "Sodium-dependent serotonin transporter (Rattus norvegicus, UniProt P31652)", "sequence (P31652 whole entry)": "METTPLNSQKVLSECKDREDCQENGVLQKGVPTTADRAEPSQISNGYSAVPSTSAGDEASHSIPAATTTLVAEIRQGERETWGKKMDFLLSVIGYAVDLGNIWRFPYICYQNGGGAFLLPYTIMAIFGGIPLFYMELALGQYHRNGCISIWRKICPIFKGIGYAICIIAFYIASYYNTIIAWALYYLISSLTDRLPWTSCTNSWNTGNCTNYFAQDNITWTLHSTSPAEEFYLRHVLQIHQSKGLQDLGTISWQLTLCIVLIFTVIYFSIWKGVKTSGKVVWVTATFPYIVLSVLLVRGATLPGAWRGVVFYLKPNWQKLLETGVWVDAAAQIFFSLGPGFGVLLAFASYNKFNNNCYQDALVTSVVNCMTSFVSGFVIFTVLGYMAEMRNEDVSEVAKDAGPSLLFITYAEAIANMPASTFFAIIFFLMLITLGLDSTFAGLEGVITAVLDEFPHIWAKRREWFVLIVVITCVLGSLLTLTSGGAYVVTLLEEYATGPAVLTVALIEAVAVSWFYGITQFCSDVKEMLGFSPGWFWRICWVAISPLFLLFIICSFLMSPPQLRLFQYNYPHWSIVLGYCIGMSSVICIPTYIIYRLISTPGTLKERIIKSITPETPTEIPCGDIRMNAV", "assay": "Displacement of [3H]citalopram from rat cortex SERT by filtration binding assay", "summary_of_the_method": "as §2"}, "[20]": {"molecular_target": "Muscarinic acetylcholine receptor M1 (Homo sapiens, UniProt P11229)", "assay": "Inhibition of muscarinic M1 receptor"}, "[21]": {"molecular_target": "T3, Sodium-dependent serotonin transporter", "assay": "Inhibition of [3H]serotonin reuptake at human SERT expressed in LLCPK cells by scintillation proximity assay", "assay_type": "cell-based", "summary_of_the_method": "as §4"}, "Transporter": {"molecular_target": "Transporter (Rattus norvegicus, UniProt Q63380)", "assay": "Displacement of [N-methyl-3H]nisoxetine from rat hippocampus NET by filtration binding assay", "assay_type": "tissue-based", "summary_of_the_method": "as §2"}, "[22]": {"molecular_target": "Alpha-1A adrenergic receptor (Homo sapiens, UniProt P35348)", "assay": "Inhibition of adrenergic alpha1A receptor"}, "[23]": {"molecular_target": "Muscarinic acetylcholine receptor M4 (Homo sapiens, UniProt P08173)", "assay": "Inhibition of muscarinic M4 receptor"}, "[24]": {"molecular_target": "5-hydroxytryptamine receptor 2A (Homo sapiens, UniProt P28223)", "assay": "Inhibition of 5HT2A receptor"}, "[25]": {"molecular_target": "Muscarinic acetylcholine receptor M3 (Homo sapiens, UniProt P20309)", "assay": "Inhibition of muscarinic M3 receptor"}, "[26]": {"molecular_target": "T5, Sodium-dependent dopamine transporter", "assay": "Displacement of [3H]WIN-35428 from human recombinant DAT expressed in BacMam virus-transduced cells by scintillation proximity assay", "assay_type": "cell-based"}, "Cytochrome P450 2D6": {"molecular_target": "Cytochrome P450 2D6 (Homo sapiens, UniProt P10635)", "assay": "Inhibition of human […] by fluorescence assay", "assay_type": "ADME", "summary_of_the_method": "as §1"}},
  "data": [
    {"smiles": "CCOC[C@H]1[C@@H]2CNC[C@@]21c1ccc(Cl)c(Cl)c1", "values": [
      {"measurement": "IC50", "setting": "Cytochrome P450 2C9", "result": "> 9000", "unit": "nM"},
      {"measurement": "IC50", "setting": "Cytochrome P450 2C19", "result": "> 9000", "unit": "nM"},
      {"measurement": "Ki", "setting": "[1]", "result": 13.5, "unit": "nM"},
      {"measurement": "Ki", "setting": "[2]", "result": 0.501, "unit": "nM"},
      {"measurement": "clearance", "setting": "[3]", "result": 18, "unit": "mL/min/kg"},
      {"measurement": "fraction unbound", "setting": "[4]", "result": 0.014},
      {"measurement": "half-life", "setting": "[5]", "result": 1.2, "unit": "h"},
      {"measurement": "IC50", "setting": "Cytochrome P450 3A4", "result": "> 9000", "unit": "nM"},
      {"measurement": "IC50", "setting": "Cytochrome P450 1A2", "result": "> 9000", "unit": "nM"},
      {"measurement": "Ki", "setting": "Histamine H1 receptor", "result": 1000, "unit": "nM"},
      {"measurement": "Kp", "setting": "[6]", "result": 4.6},
      {"measurement": "Ki", "setting": "[7]", "result": 0.158, "unit": "nM"},
      {"measurement": "Ki", "setting": "[8]", "result": 12600, "unit": "nM"},
      {"measurement": "IC50", "setting": "[9]", "result": 5.01, "unit": "nM"},
      {"measurement": "Ki", "setting": "[10]", "result": 100, "unit": "nM"},
      {"measurement": "bioavailability", "setting": "[11]", "result": 61, "unit": "%"},
      {"measurement": "Ki", "setting": "[12]", "result": 0.851, "unit": "nM"},
      {"measurement": "Ki", "setting": "[13]", "result": 200, "unit": "nM"},
      {"measurement": "IC50", "setting": "[14]", "result": 4200, "unit": "nM"},
      {"measurement": "CL", "setting": "Liver microsomes [15]", "result": 1.3, "unit": "mL/min/g"},
      {"measurement": "Vd", "setting": "[16]", "result": 1.4, "unit": "L/kg"},
      {"measurement": "IC50", "setting": "[17]", "result": 0.158, "unit": "nM"},
      {"measurement": "CL", "setting": "Liver microsomes [18]", "result": 1.2, "unit": "mL/min/g"},
      {"measurement": "Ki", "setting": "[19]", "result": 0.676, "unit": "nM"},
      {"measurement": "Ki", "setting": "[20]", "result": 158, "unit": "nM"},
      {"measurement": "IC50", "setting": "[21]", "result": 1.26, "unit": "nM"},
      {"measurement": "Ki", "setting": "Transporter", "result": 0.135, "unit": "nM"},
      {"measurement": "Ki", "setting": "[22]", "result": 200, "unit": "nM"},
      {"measurement": "Ki", "setting": "[23]", "result": 251, "unit": "nM"},
      {"measurement": "Ki", "setting": "[24]", "result": 158, "unit": "nM"},
      {"measurement": "Ki", "setting": "[25]", "result": 63.1, "unit": "nM"},
      {"measurement": "Ki", "setting": "[26]", "result": 7.94, "unit": "nM"},
      {"measurement": "IC50", "setting": "Cytochrome P450 2D6", "result": 4000, "unit": "nM"}
    ]}
  ]
}
